The values below come from ChEMBL document CHEMBL1765003, “Discovery of (1S,2R,3R)-2,3-dimethyl-2-phenyl-1-sulfamidocyclopropanecarboxylates: novel and highly selective aggrecanase inhibitors” (J Med Chem, 2011).

The structures appear in SMILES notation.

In one data set the target is Cytochrome P450 3A4 (Homo sapiens, UniProt P08684). The data set can be described thus: Inhibition of CYP3A4 at up to 50 uM. The format is ADME.
In a further data set the target is Cytochrome P450 2C19 (Homo sapiens, UniProt P33261). The data set can be described thus: Inhibition of CYP2C19 at up to 50 uM. The format is ADME.
In data set [1] the target is Disintegrin and metalloproteinase domain-containing protein 17 (Homo sapiens, UniProt P78536). The data set can be described thus: Inhibition of human recombinant TACE after 60 mins by fluorescence plate reader. The gist of the method:
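rh-TACE at 80 ng/mL with 10 μM MCA-Pro-Leu-Ala-Gln-Ala-Val-Dpa-Arg-Ser-Ser-Ser-Arg-NH₂, in 100 mM Tris-HCl pH 7.5, 150 mM NaCl, 10 mM CaCl₂, 0.05% Brij-35. Inhibitor preincubated for 15 min at 25 °C. Fluorescence (ex 325/em 405 nm) read at 60 min. IC50 from three linear-range points; mean of ≥2.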

For another data set, the target named is T1, Interstitial collagenase (Homo sapiens, UniProt P03956).
T1 sequence (P03956 whole entry): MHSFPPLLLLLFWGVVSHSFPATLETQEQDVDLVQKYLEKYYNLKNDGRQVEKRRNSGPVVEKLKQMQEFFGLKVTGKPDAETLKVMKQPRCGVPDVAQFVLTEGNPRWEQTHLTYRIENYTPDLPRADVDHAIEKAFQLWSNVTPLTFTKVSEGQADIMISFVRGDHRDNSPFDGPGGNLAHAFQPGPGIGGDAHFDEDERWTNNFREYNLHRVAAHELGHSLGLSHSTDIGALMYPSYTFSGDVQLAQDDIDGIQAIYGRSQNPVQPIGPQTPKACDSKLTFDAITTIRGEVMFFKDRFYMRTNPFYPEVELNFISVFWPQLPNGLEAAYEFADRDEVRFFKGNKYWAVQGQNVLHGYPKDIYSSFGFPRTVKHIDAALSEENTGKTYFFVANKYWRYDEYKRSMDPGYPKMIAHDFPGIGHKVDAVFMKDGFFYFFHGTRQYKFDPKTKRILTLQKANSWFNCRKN
The experiment in a line: Inhibition of human recombinant MMP1 after 60 mins by fluorescence plate reader. In a few lines:
(§1)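 Recombinant human enzyme at 20 ng/mL with 10 μM MOCAc-Lys-Pro-Leu-Gly-Leu-A2pr(Dnp)-Ala-Arg-NH₂, in 100 mM Tris-HCl pH 7.5, 150 mM NaCl, 10 mM CaCl₂, 0.05% Brij-35. Enzyme pretreated with inhibitor for 15 min at 25 °C, then substrate added. Fluorescence (ex 325, em 405 nm) read at 60 min. IC50 taken from three points in the linear range; mean of ≥2 determinations.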

The target in data set [2] is Matrix metalloproteinase-14 (Homo sapiens, UniProt P50281). The experiment in a line: Inhibition of human recombinant MMP14 after 60 mins by fluorescence plate reader. The gist of the method:
as §1

For data set [3], the target named is T2, A disintegrin and metalloproteinase with thrombospondin motifs 5 (Homo sapiens, UniProt Q9UNA0).
T2 sequence (Q9UNA0 whole entry): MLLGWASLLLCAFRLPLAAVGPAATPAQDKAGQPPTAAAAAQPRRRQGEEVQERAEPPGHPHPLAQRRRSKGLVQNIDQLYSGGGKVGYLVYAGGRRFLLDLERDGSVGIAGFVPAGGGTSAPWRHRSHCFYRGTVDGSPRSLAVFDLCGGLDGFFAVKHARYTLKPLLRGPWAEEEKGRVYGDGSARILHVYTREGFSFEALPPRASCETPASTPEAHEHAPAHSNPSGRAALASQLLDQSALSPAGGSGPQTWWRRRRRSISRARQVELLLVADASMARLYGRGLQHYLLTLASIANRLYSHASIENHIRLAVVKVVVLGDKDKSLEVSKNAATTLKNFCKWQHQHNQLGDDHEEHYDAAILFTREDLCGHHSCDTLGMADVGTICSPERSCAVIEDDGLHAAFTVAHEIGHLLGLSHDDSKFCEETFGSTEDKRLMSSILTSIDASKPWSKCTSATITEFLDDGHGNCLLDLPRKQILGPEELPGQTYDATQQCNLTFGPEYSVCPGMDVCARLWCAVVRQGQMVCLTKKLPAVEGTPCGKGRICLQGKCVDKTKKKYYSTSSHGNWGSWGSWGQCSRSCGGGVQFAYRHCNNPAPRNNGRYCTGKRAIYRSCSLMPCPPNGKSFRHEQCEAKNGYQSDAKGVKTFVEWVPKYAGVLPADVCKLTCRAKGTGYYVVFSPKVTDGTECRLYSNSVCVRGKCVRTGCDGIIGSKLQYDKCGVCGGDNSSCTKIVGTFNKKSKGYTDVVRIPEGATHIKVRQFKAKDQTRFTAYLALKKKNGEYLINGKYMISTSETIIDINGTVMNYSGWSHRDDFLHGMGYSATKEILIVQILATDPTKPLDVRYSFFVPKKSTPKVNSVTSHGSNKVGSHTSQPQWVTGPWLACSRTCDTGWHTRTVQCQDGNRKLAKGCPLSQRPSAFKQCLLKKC
The experiment in a line: Inhibition of human recombinant aggrecanase 2 after 150 mins by fluorescence plate reader.

A further data set deals with Cytochrome P450 2C9 (Homo sapiens, UniProt P11712). The experiment in a line: Inhibition of CYP2C9 at up to 50 uM. Type of data set: ADME.
A further data set deals with Cytochrome P450 2D6 (Homo sapiens, UniProt P10635). The data set can be described thus: Inhibition of CYP2D6 at up to 50 uM. The format is ADME.
A further data set addresses T3, Cytochrome P450 1A2 (Homo sapiens, UniProt P05177).
T3 sequence (P05177 whole entry): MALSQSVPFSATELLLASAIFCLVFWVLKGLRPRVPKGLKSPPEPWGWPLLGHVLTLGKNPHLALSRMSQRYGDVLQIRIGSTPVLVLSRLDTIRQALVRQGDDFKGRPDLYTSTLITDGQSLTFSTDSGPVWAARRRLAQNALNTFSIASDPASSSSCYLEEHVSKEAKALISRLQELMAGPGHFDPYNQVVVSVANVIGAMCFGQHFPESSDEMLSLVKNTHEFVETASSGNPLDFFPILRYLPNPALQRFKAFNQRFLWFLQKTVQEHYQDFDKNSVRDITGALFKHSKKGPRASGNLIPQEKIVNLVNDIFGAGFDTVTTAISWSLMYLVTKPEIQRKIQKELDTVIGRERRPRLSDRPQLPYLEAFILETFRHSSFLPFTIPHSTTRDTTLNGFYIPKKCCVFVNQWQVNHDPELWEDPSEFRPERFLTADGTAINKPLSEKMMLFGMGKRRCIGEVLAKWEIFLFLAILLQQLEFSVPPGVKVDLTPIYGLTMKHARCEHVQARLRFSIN
The data set can be described thus: Inhibition of CYP1A2 at up to 50 uM. The format is ADME.

The target in another data set is T4, Cytochrome P450 2A6 (Homo sapiens, UniProt P11509).
T4 sequence (P11509 whole entry): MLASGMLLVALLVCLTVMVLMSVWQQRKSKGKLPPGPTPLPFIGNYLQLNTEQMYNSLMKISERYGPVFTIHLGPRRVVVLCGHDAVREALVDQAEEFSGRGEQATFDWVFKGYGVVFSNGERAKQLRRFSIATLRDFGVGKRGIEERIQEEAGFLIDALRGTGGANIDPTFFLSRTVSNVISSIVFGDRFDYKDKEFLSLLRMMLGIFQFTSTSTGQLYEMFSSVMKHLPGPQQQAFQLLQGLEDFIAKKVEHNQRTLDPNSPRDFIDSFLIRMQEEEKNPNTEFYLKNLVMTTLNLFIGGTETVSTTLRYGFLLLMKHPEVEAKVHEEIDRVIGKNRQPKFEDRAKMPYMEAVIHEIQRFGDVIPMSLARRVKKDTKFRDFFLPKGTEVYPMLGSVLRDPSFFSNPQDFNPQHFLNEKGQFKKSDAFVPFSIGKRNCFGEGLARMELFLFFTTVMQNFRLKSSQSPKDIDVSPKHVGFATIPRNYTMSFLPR
The experiment in a line: Inhibition of CYP2A6 at up to 50 uM. Type of data set: ADME.

The nature of data set [4]: Volume of distribution at steady state in Sprague-Dawley rat at 1 mg/kg, iv. Type of data set: ADME, organism-based. More on the design: dose 1 mg/kg, route intravenous. Particulars: in vivo, read-out: Vdss. In a few lines: (§2)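 Intravenous dose of 1 mg/kg. Blood sampled at 0.50, 1, 2, 4, 8 and 24 h. Plasma obtained by centrifugation at 10 000 rpm for 5 min and kept at −20 °C until analysis.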

Data set [5] in a line: Clearance in Sprague-Dawley rat at 1 mg/kg, iv. The format is ADME, organism-based. More on the design: dose 1 mg/kg, route intravenous. Particulars: in vivo. In a few lines:
as §2

A short description of data set [6]: Half life in Sprague-Dawley rat at 10 mg/kg, po. Type of data set: ADME, organism-based. Details: dose 10 mg/kg, route oral. Particulars: in vivo.
Data set [7] is described as follows: Cmax in Sprague-Dawley rat at 10 mg/kg, po. The format is ADME, organism-based. More on the design: dose 10 mg/kg, route oral. To be noted: in vivo.
Data set [8] is described as follows: AUC in Sprague-Dawley rat at 10 mg/kg, po. The format is ADME, organism-based. More on the design: dose 10 mg/kg, route oral. Particulars: plasma.
A short description of data set [9]: Oral bioavailability in Sprague-Dawley rat at 10 mg/kg. The format is ADME, organism-based. Particulars: Sprague-Dawley, in vivo.

Sequence of Cytochrome P450 2C19 (P33261 whole entry, the tested form may be a part): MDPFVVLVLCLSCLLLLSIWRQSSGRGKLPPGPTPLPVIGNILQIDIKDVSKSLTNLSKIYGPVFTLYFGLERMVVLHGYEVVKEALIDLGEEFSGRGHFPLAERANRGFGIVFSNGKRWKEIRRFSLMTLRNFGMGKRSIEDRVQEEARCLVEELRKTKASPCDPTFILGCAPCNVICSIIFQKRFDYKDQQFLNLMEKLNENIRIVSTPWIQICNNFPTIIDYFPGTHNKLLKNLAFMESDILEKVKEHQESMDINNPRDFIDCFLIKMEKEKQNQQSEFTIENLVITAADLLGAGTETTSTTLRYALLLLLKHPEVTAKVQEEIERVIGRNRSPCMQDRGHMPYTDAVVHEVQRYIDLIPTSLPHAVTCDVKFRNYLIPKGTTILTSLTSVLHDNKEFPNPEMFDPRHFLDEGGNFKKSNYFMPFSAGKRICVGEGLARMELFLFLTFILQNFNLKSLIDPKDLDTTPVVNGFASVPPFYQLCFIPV
Sequence of Cytochrome P450 3A4 (P08684 whole entry): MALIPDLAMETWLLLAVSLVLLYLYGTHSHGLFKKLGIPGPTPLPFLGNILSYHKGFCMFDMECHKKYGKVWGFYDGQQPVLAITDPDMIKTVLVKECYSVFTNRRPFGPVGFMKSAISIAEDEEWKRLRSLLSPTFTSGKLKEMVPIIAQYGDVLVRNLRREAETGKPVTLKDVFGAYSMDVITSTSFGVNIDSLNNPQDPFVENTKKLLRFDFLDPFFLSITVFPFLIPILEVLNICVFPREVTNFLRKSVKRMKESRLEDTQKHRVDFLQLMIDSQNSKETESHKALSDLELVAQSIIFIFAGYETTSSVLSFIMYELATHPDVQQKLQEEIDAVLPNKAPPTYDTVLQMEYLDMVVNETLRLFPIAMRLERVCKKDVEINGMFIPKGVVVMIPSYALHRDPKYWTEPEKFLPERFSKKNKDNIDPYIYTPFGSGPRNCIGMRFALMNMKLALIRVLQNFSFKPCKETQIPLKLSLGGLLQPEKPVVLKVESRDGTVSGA
Sequence of Cytochrome P450 2C9 (P11712 whole entry): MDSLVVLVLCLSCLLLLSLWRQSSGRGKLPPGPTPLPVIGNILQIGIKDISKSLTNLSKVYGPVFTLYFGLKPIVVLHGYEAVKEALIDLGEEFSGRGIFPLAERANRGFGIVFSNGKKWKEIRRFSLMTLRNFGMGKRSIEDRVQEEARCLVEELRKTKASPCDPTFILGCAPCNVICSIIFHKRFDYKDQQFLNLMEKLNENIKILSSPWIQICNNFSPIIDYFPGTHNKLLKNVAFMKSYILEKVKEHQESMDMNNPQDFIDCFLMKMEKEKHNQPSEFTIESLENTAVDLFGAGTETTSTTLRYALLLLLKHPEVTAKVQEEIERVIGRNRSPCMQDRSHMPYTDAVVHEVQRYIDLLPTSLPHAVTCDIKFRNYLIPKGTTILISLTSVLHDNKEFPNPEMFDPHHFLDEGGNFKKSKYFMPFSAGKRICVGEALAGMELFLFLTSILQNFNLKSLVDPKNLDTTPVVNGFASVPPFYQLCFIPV
Sequence of Disintegrin and metalloproteinase domain-containing protein 17 (P78536 whole entry, the tested form may be a part): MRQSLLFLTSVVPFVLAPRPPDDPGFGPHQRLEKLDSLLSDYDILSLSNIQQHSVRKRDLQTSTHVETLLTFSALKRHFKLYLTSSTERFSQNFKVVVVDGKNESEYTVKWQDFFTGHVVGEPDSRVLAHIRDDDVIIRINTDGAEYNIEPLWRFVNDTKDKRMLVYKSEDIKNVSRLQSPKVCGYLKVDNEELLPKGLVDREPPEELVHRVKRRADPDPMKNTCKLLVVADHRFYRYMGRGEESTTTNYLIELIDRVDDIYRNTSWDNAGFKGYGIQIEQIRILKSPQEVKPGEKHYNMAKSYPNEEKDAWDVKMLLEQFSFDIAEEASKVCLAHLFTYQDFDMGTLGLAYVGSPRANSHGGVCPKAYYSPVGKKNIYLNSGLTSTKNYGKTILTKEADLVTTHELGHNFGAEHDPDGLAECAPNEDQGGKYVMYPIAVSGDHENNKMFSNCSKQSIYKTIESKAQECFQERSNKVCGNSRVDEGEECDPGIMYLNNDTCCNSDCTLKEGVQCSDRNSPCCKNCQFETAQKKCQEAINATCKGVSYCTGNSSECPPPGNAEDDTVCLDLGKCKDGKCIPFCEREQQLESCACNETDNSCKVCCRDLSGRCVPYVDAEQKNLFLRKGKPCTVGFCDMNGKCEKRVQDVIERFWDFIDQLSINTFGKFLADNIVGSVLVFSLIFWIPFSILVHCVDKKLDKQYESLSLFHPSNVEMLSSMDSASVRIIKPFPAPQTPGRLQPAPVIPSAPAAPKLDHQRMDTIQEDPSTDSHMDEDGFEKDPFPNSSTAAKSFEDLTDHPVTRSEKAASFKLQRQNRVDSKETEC
Sequence of Cytochrome P450 2D6 (P10635 whole entry): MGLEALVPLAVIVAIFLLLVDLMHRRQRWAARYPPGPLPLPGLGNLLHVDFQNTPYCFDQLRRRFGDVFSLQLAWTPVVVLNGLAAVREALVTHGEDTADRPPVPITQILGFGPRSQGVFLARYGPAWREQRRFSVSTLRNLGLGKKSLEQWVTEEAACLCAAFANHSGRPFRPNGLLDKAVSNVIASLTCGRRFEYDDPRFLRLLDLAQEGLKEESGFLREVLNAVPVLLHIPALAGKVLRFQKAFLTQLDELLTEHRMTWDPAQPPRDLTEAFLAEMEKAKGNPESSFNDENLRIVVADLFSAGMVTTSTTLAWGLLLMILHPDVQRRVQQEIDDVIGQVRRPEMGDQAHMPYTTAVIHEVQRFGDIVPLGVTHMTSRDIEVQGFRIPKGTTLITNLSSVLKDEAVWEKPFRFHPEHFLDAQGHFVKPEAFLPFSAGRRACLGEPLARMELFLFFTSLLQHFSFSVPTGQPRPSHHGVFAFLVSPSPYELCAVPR

The IC50 is the midpoint of a concentration-inhibition curve. The term clearance denotes the rate of elimination divided by the concentration. A word on the half-life: it is the time needed for the level to fall by half in the phase considered. As usually defined, the Cmax is the peak of the concentration-time curve. As usually defined, the AUC is the area under the concentration-time curve, a measure of exposure. The low end stands for low exposure, the high end for high exposure. For the compound `C[C@@H]1CN(S(=O)(=O)N[C@@]2(C(=O)O)[C@H](C)[C@]2(C)c2ccccc2)CCN1c1ccc(C#N)s1`, the “inhibition (INH)” value against Cytochrome P450 3A4, against Cytochrome P450 2C19, against Cytochrome P450 2C9, on Cytochrome P450 2D6, on Cytochrome P450 1A2 and on Cytochrome P450 2A6 was “Not Active” throughout. Further, the 50% inhibitory concentration (IC50) in [1] is above 10 µM; at Interstitial collagenase it was above 10 µM; in data set [2], above 10 µM; in data set [3] it was 0.029 µM. In addition, in data set [4], the Vd was found to be 2.6 L/kg. The clearance in data set [5] was 4.83 mL/min/kg. Moreover, the half-life in [6] is 4.5 h. In addition, the Cmax in data set [7] stood at 15.9 µM. In data set [8], this compound had an exposure (AUC) of 88.4 µM·h. The bioavailability in data set [9] turned out to be 119%.

As for `C[C@@H]1CN(S(=O)(=O)N[C@@]2(C(=O)O)[C@H](C)[C@]2(C)c2ccccc2)CCN1c1cc(C(F)F)on1`, the “inhibition (INH)” value against Cytochrome P450 3A4, against Cytochrome P450 2C19, against Cytochrome P450 2C9, at Cytochrome P450 2D6, on Cytochrome P450 1A2 and against Cytochrome P450 2A6 was “Not Active” in each case. In addition, the half-maximal inhibitory concentration (IC50) in data set [1] was above 10 µM; at Interstitial collagenase it was above 10 µM; in [2], above 10 µM; in data set [3] it was 0.017 µM. In addition, the Vd in data set [4] is 1.9 L/kg. The clearance in [5] is 11.7 mL/min/kg. The compound also gave a half-life in data set [6] of 1.9 h. In data set [7], this compound yielded a Cmax of 4.9 µM. The same compound gave an area under the curve (AUC) in data set [8] of 17.8 µM·h. Also, the bioavailability in [9] came out at 64%.
